In general, pEC50 refers to the EC50 on a negative log10 scale, so that one unit is a factor of ten.

The record followed here is ChEMBL document CHEMBL1177869, “Synthesis and dual PPARalpha/delta agonist effects of 1,4-disubstituted 1,2,3-triazole analogues of GW 501516” (Eur J Med Chem, 2010).

The nature of test [1]: Induction of [14C]-oleic acid oxidation in human differentiated skeletal muscle cells assessed as accumulation of oxidized [14C]-oleic acid after 4 hrs by liquid scintillation counting. The test is classed as functional. The method in brief:
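Human skeletal muscle myoblasts grown to 70-80% confluence, then differentiated 7 days (DMEM 5.5 mM glucose, 2% FCS, 25 pM insulin). Compound at five concentrations from day 3 (96 h). [1-14C]oleic acid (1 μCi/mL, 100 μM) in DPBS with 10 mM HEPES and 1 mM L-carnitine, 4 h at 37 °C. Filter-trapped CO2 counted by scintillation, normalized to protein. EC50 by non-linear regression. GW 501516 positive control.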

The target in test [2] is T1, Peroxisome proliferator-activated receptor delta (Homo sapiens) (UniProt Q03181).
T1 sequence (whole entry): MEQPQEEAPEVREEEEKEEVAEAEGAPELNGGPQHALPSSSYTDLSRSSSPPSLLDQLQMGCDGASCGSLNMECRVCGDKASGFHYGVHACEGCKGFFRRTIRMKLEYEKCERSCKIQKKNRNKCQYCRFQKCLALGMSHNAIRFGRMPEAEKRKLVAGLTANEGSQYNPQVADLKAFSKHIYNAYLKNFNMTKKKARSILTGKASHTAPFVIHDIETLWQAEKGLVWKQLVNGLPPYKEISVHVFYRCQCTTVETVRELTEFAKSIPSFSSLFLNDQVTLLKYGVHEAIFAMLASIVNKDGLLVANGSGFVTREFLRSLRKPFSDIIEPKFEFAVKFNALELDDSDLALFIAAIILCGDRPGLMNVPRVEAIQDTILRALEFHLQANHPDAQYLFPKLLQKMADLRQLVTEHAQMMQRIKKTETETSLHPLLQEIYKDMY
Briefly: Agonist activity at human PPARdelta ligand binding domain expressed in COS-1 cells co-transfected with Gal4 at 10 uM by luciferase reporter gene assay. The test is classed as cell-based. The method in brief:
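COS-1 cells in DMEM with 10% inactivated FBS, 37 °C, 5% CO2, plated 1 day before lipofectamine transfection. Per well: 320 ng (UAS)5-tk-LUC reporter, 640 ng empty pGL3 basic, 30 ng pSG5-GAL4-hPPAR (α, δ or γ). Compound 10 μM (DMSO negative control) added 5 h post-transfection. Cells kept 24 h, then lysed for luciferase read-out.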
(In a reporter assay the amount or activity of a reporter protein is the signal.)

Test [3] deals with T2, Peroxisome proliferator-activated receptor gamma (Homo sapiens) (UniProt P37231).
T2 sequence (whole entry): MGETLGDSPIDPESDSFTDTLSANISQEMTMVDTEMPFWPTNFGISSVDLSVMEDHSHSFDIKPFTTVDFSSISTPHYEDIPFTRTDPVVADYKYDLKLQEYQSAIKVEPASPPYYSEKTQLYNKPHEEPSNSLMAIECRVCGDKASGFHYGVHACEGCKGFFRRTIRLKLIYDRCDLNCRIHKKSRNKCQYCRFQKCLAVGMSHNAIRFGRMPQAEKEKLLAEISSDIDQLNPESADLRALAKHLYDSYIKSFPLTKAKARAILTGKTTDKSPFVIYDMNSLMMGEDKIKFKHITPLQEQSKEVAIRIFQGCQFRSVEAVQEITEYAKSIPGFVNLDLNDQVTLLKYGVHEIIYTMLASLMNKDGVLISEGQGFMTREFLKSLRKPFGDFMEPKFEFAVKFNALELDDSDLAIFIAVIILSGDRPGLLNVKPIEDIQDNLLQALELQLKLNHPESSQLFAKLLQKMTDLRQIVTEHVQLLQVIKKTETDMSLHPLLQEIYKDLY
Kind of test: Agonist activity at human PPARgamma ligand binding domain expressed in COS-1 cells co-transfected with Gal4 at 10 uM by luciferase reporter gene assay. Format: cell-based. An outline of the steps: (§1)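 COS-1 cells in DMEM with 10% inactivated FBS, 37 °C, 5% CO2, plated 1 day before lipofectamine transfection. Per well: 320 ng (UAS)5-tk-LUC reporter, 640 ng empty pGL3 basic, 30 ng pSG5-GAL4-hPPAR (α, δ or γ). Compound 10 μM (DMSO negative control) added 5 h post-transfection. Cells kept 24 h, then lysed for luciferase read-out. Positive controls: EHA for PPARα, GW 501516 for PPARδ.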

The target of test [4] is T3, Peroxisome proliferator-activated receptor alpha (Homo sapiens) (UniProt Q07869).
T3 sequence (whole entry): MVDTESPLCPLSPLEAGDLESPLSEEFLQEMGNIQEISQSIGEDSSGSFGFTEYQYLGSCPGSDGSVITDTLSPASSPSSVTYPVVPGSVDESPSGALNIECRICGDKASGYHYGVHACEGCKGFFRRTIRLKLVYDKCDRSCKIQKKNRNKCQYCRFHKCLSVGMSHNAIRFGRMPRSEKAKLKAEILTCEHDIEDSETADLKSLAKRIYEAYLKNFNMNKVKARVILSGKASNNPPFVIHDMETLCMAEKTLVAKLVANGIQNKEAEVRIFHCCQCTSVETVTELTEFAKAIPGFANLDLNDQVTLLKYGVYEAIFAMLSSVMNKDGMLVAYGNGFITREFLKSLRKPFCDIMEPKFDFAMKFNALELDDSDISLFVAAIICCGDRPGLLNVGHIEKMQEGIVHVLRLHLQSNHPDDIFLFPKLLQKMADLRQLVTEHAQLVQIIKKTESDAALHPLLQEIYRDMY
Briefly: Agonist activity at human PPARalpha ligand binding domain expressed in COS-1 cells co-transfected with Gal4 at 10 uM by luciferase reporter gene assay. The test is classed as cell-based. An outline of the steps:
as §1

pEC50: −log10 of the molar value. Active and inactive are the calls of the source. No cut-off for these calls is given here.

On to `Cc1cc(SCc2cn(-c3ccc(OC(F)(F)F)cc3)nn2)ccc1OCC(=O)O`, for which the negative logarithm of the EC50 (pEC50) in test [1] is 8.00.

Regarding `Cc1cc(SCc2cn(-c3ccc(C(F)(F)F)cc3)nn2)ccc1OCC(=O)O`, in test [1], the pEC50 was 8.74.

Take `Cc1cc(SCc2cn(-c3ccc(OC(F)(F)F)c(Cl)c3)nn2)ccc1OCC(=O)O`: the result in test [2] and in test [4] was Active. The result in test [3] was inactive. The pEC50 in test [1] was 7.92.

`Cc1cc(SCc2sc(-c3ccc(C(F)(F)F)cc3)nc2C)ccc1OCC(=O)O` [GW501516]: in test [1], the pEC50 is 10.15.

On to `Cc1cc(SCc2cn(-c3ccc(OC(F)(F)F)c(F)c3)nn2)ccc1OCC(=O)O`, for which, in test [1], the pEC50 was 8.85.

`Cc1cc(SCc2cn(-c3ccc(C(F)(F)F)c(F)c3)nn2)ccc1OCC(=O)O`: the result in test [2] and in test [4] was Active. For the same compound, the outcome in test [3] was inactive. Also, the pEC50 in test [1] was 9.07.
